How the values were obtained:
Test in all cases: NCI-60 single-dose antiproliferative screen
Type in all cases: cell-based
SNB-75 = details: Homo sapiens, SNB-75, 48 h, read-out: growth percent
Summary of the method: (§1)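 Cells grown in RPMI 1640 with 5% FBS and 2 mM L-glutamine, plated and held 24 h at 37 °C; time-zero plates TCA-fixed. DMSO stocks were diluted in gentamicin-containing medium to a final 10^-5 M, with a DMSO-only control. Exposure 48 h, 5% CO2. Adherent cells TCA-fixed 1 h at 4 °C, stained with 0.4% SRB, solubilised in 10 mM Trizma base, read at 515 nm. Growth percent derived from ODtzero, ODtest and ODctrl.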

MOLT-4 = details: Homo sapiens, MOLT-4, 48 h, read-out: growth percent
Summary of the method: (§2)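 NCI-60 protocol. Lines were grown in RPMI 1640 with 5% FBS and 2 mM L-glutamine, plated and incubated 24 h at 37 °C; time-zero plates were TCA-fixed. The test compound was dissolved in DMSO, diluted in medium with 50 μg/mL gentamicin and given once at a final 10^-5 M (DMSO control) for 48 h. Cells were fixed with cold TCA (1 h, 4 °C) and stained with 0.4% SRB in 1% acetic acid for 10 min. Dye was dissolved in 10 mM Trizma base and read at 515 nm. Growth percent was calculated from time-zero, test and control ODs.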

HT29 = details: Homo sapiens, HT-29, 48 h, read-out: growth percent
Summary of the method: as §2

HCT-15 = details: Homo sapiens, HCT-15, 48 h, read-out: growth percent
Summary of the method: as §2

MDA-MB-435 = details: Homo sapiens, MDA-MB-435, 48 h, read-out: growth percent
Summary of the method: as §2

NCI-H460 = details: Homo sapiens, NCI-H460, 48 h, read-out: growth percent
Summary of the method: as §2

OVCAR-8 = details: Homo sapiens, OVCAR-8, 48 h, read-out: growth percent
Summary of the method: as §2

UACC-257 = details: Homo sapiens, UACC-257, 48 h, read-out: growth percent
Summary of the method: as §1

SNB-19 = details: Homo sapiens, SNB-19, 48 h, read-out: growth percent
Summary of the method: as §1

NCI-H23 = details: Homo sapiens, NCI-H23, 48 h, read-out: growth percent
Summary of the method: as §2

OVCAR-3 = details: Homo sapiens, OVCAR-3, 48 h, read-out: growth percent
Summary of the method: as §2

ACHN = details: Homo sapiens, 48 h, read-out: growth percent
Summary of the method: as §2

UO-31 = details: Homo sapiens, UO-31, 48 h, read-out: growth percent
Summary of the method: as §1

HS 578T = details: Homo sapiens, 48 h, read-out: growth percent
Summary of the method: as §2

UACC-62 = details: Homo sapiens, UACC-62, 48 h, read-out: growth percent
Summary of the method: as §1

NCI-H226 = details: Homo sapiens, NCI-H226, 48 h, read-out: growth percent
Summary of the method: as §2

T-47D = details: Homo sapiens, T47D, 48 h, read-out: growth percent
Summary of the method: as §1

COLO205 = details: Homo sapiens, COLO 205, 48 h, read-out: growth percent
Summary of the method: as §2

U251 = details: Homo sapiens, U-251, 48 h, read-out: growth percent
Summary of the method: as §1

SF-539 = details: Homo sapiens, SF-539, 48 h, read-out: growth percent
Summary of the method: as §1

SMILES | activity at 10 µM (SNB-75) [%] | activity at 10 µM (MOLT-4) [%] | activity at 10 µM (HT29) [%] | activity at 10 µM (HCT-15) [%] | activity at 10 µM (MDA-MB-435) [%] | activity at 10 µM (NCI-H460) [%] | activity at 10 µM (OVCAR-8) [%] | activity at 10 µM (UACC-257) [%] | activity at 10 µM (SNB-19) [%] | activity at 10 µM (NCI-H23) [%] | activity at 10 µM (OVCAR-3) [%] | activity at 10 µM (ACHN) [%] | activity at 10 µM (UO-31) [%] | activity at 10 µM (HS 578T) [%] | activity at 10 µM (UACC-62) [%] | activity at 10 µM (NCI-H226) [%] | activity at 10 µM (T-47D) [%] | activity at 10 µM (COLO205) [%] | activity at 10 µM (U251) [%] | activity at 10 µM (SF-539) [%]
COc1cc(CNC(=O)CCCC/C=C/C(C)C)ccc1OCc1cn(-c2ccc([N+](=O)[O-])cc2)nn1 [14e, (E)-N-(3-Methoxy-4-((1-(4-nitrophenyl)-1H-1,2,3-triazol-4-yl)methoxy)benzyl)-8methylnon-6-enamide] | 83.9 | 79.3 | 98.1 | 96.2 | 99.7 | 99.8 | 82.9 | 82.6 | 97.4 | 83.2 | 92.7 | 82 | 60.6 | 95.8 | 69.3 | 89.6 | 64 | 118 | 86.4 | 104
COc1cc(CNC(=O)CCCC/C=C/C(C)C)ccc1OCc1cn(-c2ccc(C(F)(F)F)cc2)nn1 [14g, (E)-N-(3-Methoxy-4-((1-(4-(trifluoromethyl)phenyl)-1H-1,2,3-triazol-4-yl)methoxy)benzyl)-8-methylnon-6-enamide] | 49.7 | 80.3 | 79 | 59.7 | 107 | 16.7 | 41.1 | 98.2 | 76.1 | 94.6 | 107 |  | 92.8 | 70.7 | 84.3 | 53.6 | 84.5 | 72.6 | 46.7 | 81.9
COc1cc(CNC(=O)CCCC/C=C/C(C)C)ccc1OCc1cn(-c2ccccc2OC)nn1 [14l, (E)-N-(3-Methoxy-4-((1-(2-methoxyphenyl)-1H-1,2,3-triazol-4-yl)methoxy)benzyl)-8-methylnon-6-enamide] | 103 | 79.7 | 98.7 | 106 | 110 | 104 | 82.2 | 85.2 | 91.6 | 96 | 103 |  | 105 | 83 | 75.1 | 80.5 | 92.2 | 117 | 90.2 | 106
COc1cc(CNC(=O)CCCC/C=C/C(C)C)ccc1OCc1cn(-c2cc(OC)c(OC)c(OC)c2)nn1 [14m, (E)-N-(3-Methoxy-4-((1-(3,4,5-trimethoxyphenyl)-1H-1,2,3-triazol-4-yl)methoxy)benzyl)-8-methylnon-6-enamide] | 95.2 | 92 | 87.2 | 103 | 106 | 102 | 88.2 | 93.6 | 85.1 | 90.1 | 103 |  | 117 | 69 | 87.8 | 91.4 | 95.8 | 106 | 92.8 | 92
CCc1ccc(-n2cc(COc3ccc(CNC(=O)CCCC/C=C/C(C)C)cc3OC)nn2)cc1 [14o, (E)-N-(4-((1-(4-Ethylphenyl)-1H-1,2,3-triazol-4-yl)methoxy)-3-methoxybenzyl)-8-methylnon-6-enamide] | 92.6 | 79.6 | 109 | 94.4 | 107 | 103 | 91.1 | 86.4 | 85.7 | 89.5 | 101 |  | 93.9 | 78 | 71.4 | 76.7 | 111 | 121 | 89.4 | 104

Reference: article PMC9476207 (ACS Omega, 2022)
